ANO1 activ = activators or potentiators of mouse TMEM16A chloride channel; HEK293 TMEM16A/YFP-H148Q/I152L, iodide quench fluorescence; hits give low values; Q8BHY3; B-score at 10 µM; actives 0.3% (n = 340,000); AID 623877;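 active = fluorescence-ratio B-score plate-corrected deviation score at least 3 library SD below zero, with starting fluorescence score within 5 deviations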;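 also: channel opened by trigger with iodide after compound preincubation; score built on the fluorescence ratio of max minus min over baseline; more negative score means more quench and so TMEM16A activation or potentiation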
CRFBP-R2 agonist = agonists of human CRF-binding protein/CRF-R2 receptor complex; HEK293 CRF-R2/CRF-BP, calcium dye fluorescence (FLIPR); percent of saturating CRF peptide response; activation, % at 13.2 µM; actives 0.46% (n = 350,000); AID 588473;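 active = activation of at least 50%, plus an integration ratio under a set limit after plate pattern correction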
TAAR1 antag = antagonists of human TAAR1 | Q96RJ0 | CHO RD-HGA16 TAAR1, Fluo-8 calcium fluorescence, antagonist | inhibition, % at 3 µM | actives 1.5% (n = 360,000) | AID 624466;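 active = inhibition above a per-plate cutoff, the mean inhibition of test compounds on that plate plus 3 SD, cut at about 49% in these data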
Target sequence (Q96RJ0 whole entry, looked up): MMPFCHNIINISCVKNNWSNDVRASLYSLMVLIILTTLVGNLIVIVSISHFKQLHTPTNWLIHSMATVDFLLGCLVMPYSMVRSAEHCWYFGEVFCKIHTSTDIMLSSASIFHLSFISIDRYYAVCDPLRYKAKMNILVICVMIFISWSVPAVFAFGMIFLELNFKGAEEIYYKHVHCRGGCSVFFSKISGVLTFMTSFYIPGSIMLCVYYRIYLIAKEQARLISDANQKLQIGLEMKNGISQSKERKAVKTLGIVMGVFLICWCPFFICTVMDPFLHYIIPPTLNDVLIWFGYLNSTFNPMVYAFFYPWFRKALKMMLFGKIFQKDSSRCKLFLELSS
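test system = CHO RD-HGA16 cells bearing hTAAR1 | replication = singlicate | controls = DMSO-only wells and EC80 β-PEA-stimulated wells | reagent = EC80 β-phenethylamine stimulus | read-out basis = percent inhibition of PEA-evoked calcium signal, max/basal emission ratio | schedule = seeding 17-24 h prior, 75-min 37 °C, 30-min RT dye loading | signal = kinetic Fluo-8 calcium fluorescence measurement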
ANO1 block = mouse TMEM16A channel inhibition, primary screen. Q8BHY3. actives 1.2% (n = 310,000). HEK293 TMEM16A/YFP iodide influx fluorescence, ionomycin. normalized B-score (activity score, 25-100; higher = stronger inhibition) at 10 µM;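 active = ratio plate-corrected score three or more library SD toward inhibition, starting fluorescence score within five deviations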;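 also: score derived from kinetic fluorescence span divided by baseline fluorescence per well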
CRFBP-R2 block = blocks CRF-induced signaling of the CRF-BP/CRF-R2 complex; HEK293 CRF-R2/CRF-BP, CRF-induced calcium fluorescence; inhibition, % at 11.8 µM; actives 0.59% (n = 350,000); AID 588475;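 active = inhibition of the ligand-induced calcium signal above about 50% at the single tested concentration, limit read from the data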
TAAR1 ag = agonists of human TAAR1; Q96RJ0; actives 0.99% (n = 360,000); CHO RD-HGA16 TAAR1, Fluo-8 calcium fluorescence; vehicle wells 0%, saturating PEA agonist 100%; activation, % at 3 µM; AID 624467;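 active = activation above the mean activation of all test compounds in the run plus 3 SD, cut at about 38% in these data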
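Test system: RD-HGA16 (CHO) cells co-expressing Gα16 and hTAAR1 | Doses: Single dose, 3 µM | Schedule: 17-24 h seeding, 75 min 37 °C dye, 30 min RT | Evaluation: % activation from peak over basal fluorescence ratio, DMSO-to-PEA scaled | Technique: Kinetic Fluo-8 calcium fluorescence | Benchmarks: Low control DMSO, high control PEA (EC100)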
Each line names hits and unclear results; the compound was inactive in the other large screens. A selection: hits, their analogues and other compounds. The true share with any hit is near 3.9%.

CC(C)n1nc(C(=O)N2CCN(S(=O)(=O)c3cccs3)CC2)c2ccccc2c1=O	none (no result: ANO1 activ, CRFBP-R2 agonist, CRFBP-R2 block)
O=C(Nc1cc2c3c(c1)CC(=O)N3CCC2)c1ccccc1Br	none
Cc1nc(NC(=O)/C=C/c2ccco2)sc1C	none
COc1ccc(OC)c(NC(=O)C2CC(=O)N(Cc3ccco3)C2)c1 (configuration not stated)	none (no result: ANO1 block)
CCOC(=O)N1CCN(C(=O)CSc2nnc(CNC(=O)c3ccccc3F)o2)CC1	CRFBP-R2 block 57
OCC1OC(Oc2c(Br)cc(Br)cc2Br)C(O)C(O)C1O (configuration not stated)	none (no result: ANO1 block)
Cc1ccccc1NC(=O)c1cccc(N2C(=O)C3C4CC(C(Br)C4Br)C3C2=O)c1 (configuration not stated)	TAAR1 antag 73, TAAR1 ag 41
CN(C)S(=O)(=O)c1cccc(NC(=O)c2cc(-c3cccs3)nc3ccccc23)c1	TAAR1 antag 64.5
COc1ccc(CNc2cc([N+](=O)[O-])ccc2OC)cc1	CRFBP-R2 block 89
COc1ccc(S(=O)(=O)Nc2ccc(Cc3ccncc3)cc2)cc1C	none (no result: TAAR1 antag, TAAR1 ag)
CCOC(=O)c1c(CSc2ccc(CC)cc2)oc2ccc(O)c(CN(C)C)c12	ANO1 block 100
O=C(NCCc1ccc(F)cc1)c1cccc2c1C(=O)c1ccc(N3CCC(Cc4ccccc4)CC3)cc1S2(=O)=O	CRFBP-R2 agonist 174 (no result: TAAR1 antag, ANO1 block, TAAR1 ag)
O=C(Nc1nnc(-c2ccccc2Cl)o1)c1ccc(S(=O)(=O)N2CCCCCC2)cc1	CRFBP-R2 agonist 54 (no result: ANO1 activ, TAAR1 antag, TAAR1 ag)
CN(/N=C/c1cc(Cl)cc(Cl)c1O)C(=S)NC(C)(C)C	ANO1 block 100
CN(Cc1ccccc1)C(=O)c1[nH]cnc1C(=O)NCc1ccc(CNC(=O)OC(C)(C)C)cc1	none (no result: ANO1 block)
COc1cccc(C2=NN(C(=O)C3CC3)C(O)(C(F)(F)F)C2)c1 (configuration not stated)	none (no result: ANO1 activ, ANO1 block)
O=C(NCc1ccc(F)cc1)c1ccc(N2CCc3ccccc32)c([N+](=O)[O-])c1	TAAR1 antag 51.5
CCCCNC(=O)[C@H]1C[C@H]1[C@@H](O)[C@H](CO)NC(=O)[C@H](Cc1ccccc1)NC(=O)OC(C)(C)C	none
Cc1ccccc1Nc1nc(N)nc(CSc2nc3ccccc3c(=O)n2C)n1	TAAR1 antag 59
S=C(NCCCc1cnc[nH]1)NCCCN(Cc1ccc(Cl)cc1)c1ccc(Br)cn1	TAAR1 ag 38 (no result: ANO1 activ, CRFBP-R2 agonist, ANO1 block, CRFBP-R2 block)
NC(=O)CC(c1ccccc1)c1ccc2c(c1)OCO2 (configuration not stated)	none
Cc1ccccc1CNC(=O)c1ccccc1C	none
CNc1nc(SCC(=O)Nc2ccc(Cl)c(Cl)c2)nc(N2CCOCC2)n1	none
COc1ccccc1C1SCCN1S(=O)(=O)c1ccccc1 (configuration not stated)	CRFBP-R2 block 108 (no result: ANO1 activ, ANO1 block)
CCOC(=O)c1c(C)oc2ccc(O)c(CN(C)C)c12	none
COc1ccc2c(c1)CCc1c(C(=O)Nc3ccc(OC)c(OC)c3)noc1-2	TAAR1 antag 51
CCC1CCCCN1CCCNC(=O)CS(=O)(=O)Cc1nc(-c2cccc(OC)c2)oc1C (configuration not stated)	none
COc1cc(-c2cc(NC(C)=O)c3ncc(-c4ccccc4)n3c2)cc(OC)c1OC	TAAR1 antag 49 (no result: ANO1 activ, CRFBP-R2 agonist, ANO1 block, CRFBP-R2 block)
Cc1ccc(C)c(C(=O)COC(=O)CN2C(=O)C3C4C=CC(C4)C3C2=O)c1 (configuration not stated)	none
COc1ccccc1OCC(=O)NCC1CCCN(C(=O)c2ccccc2C(C)=O)C1 (configuration not stated)	CRFBP-R2 block 68
CCC1(CC)NC(=O)N(CC(=O)OC(C)C(=O)Nc2ccc(S(N)(=O)=O)cc2)C1=O (configuration not stated)	none (no result: ANO1 activ, ANO1 block)
Nc1c(C(=O)c2ccccc2)sc2nsc(SCCN3CCOCC3)c12	CRFBP-R2 agonist 69
COc1cc(/C=C2/C(=O)NN(c3ccc(Cl)cc3)C2=O)cc(Br)c1O	ANO1 activ -6.2
O=C(Nc1ccc(-c2nc3ccccc3o2)cc1)c1ccc2c(c1)OCO2	none
O=C(COC(=O)c1cc(=O)c2ccccc2o1)Nc1ccc2ccccc2c1	TAAR1 ag 40.0
O=C(COc1ccccc1Cl)Nc1ccc(N2CCCC2)cc1	none
O=C(NCCOc1ccccc1F)c1ccccc1SCc1ccc(F)cc1	CRFBP-R2 block 63.5
COC(=O)[C@@H](CC(C)C)NS(=O)(=O)N(Cc1ccccc1)[C@@H](CC(C)C)C(=O)OC	TAAR1 antag 50 (no result: ANO1 block)
Cc1nn(C(=O)c2cccnc2)c(C)c1Sc1ccc(Br)cc1	ANO1 block 25 (no result: TAAR1 antag, TAAR1 ag)
CC(=O)c1cnc2nc(SCc3ccc(Cl)cc3)nn2c1C	none
O=C(NCc1ccco1)c1cc(-c2ccccc2)nc2ccccc12	none
O=S(=O)(c1ccccc1)c1ccc(N2CCCCCC2)cc1	none
Nc1nonc1-n1nnc(C(=O)N/N=C/c2cccnc2)c1CSc1ccc(Cl)cc1	TAAR1 antag 56.3
O=C(COc1ccc([N+](=O)[O-])cc1)N1CCc2ccccc2C1	none
CCCCCCCCCOC(=O)C[n+]1csc(CCO)c1C	CRFBP-R2 block 111
O=Cc1ccc(OC(=O)CCCCC(=O)Oc2ccc(C=O)cc2)cc1	none
Oc1ccc(C[C@H]2CNC(=S)N2C[C@H]2CCCN2C[C@H](Cc2ccccc2)N2C[C@H](Cc3ccc(O)cc3)N(CC3CCCCCC3)C2=S)cc1	none (no result: ANO1 activ, CRFBP-R2 agonist, ANO1 block, CRFBP-R2 block)
O=C(Nc1ccc(OC(F)(F)F)cc1)c1cnccn1	none
CCCCCCCCCCOC(=O)Cn1c(COc2ccccc2)[n+](C)c2ccccc21	none
COc1cccc(-c2cnc(C(O)c3ccc(Cl)c(Cl)c3)[nH]2)c1 (configuration not stated)	none (no result: ANO1 activ, CRFBP-R2 agonist, ANO1 block, CRFBP-R2 block)
N#CCC(=O)Nc1ccc(C(=O)OCC(=O)NNC(=O)c2cccs2)cc1	CRFBP-R2 block 54.9
COc1ccc(NS(=O)(=O)c2cccc(C(=O)NN=C(C)c3ccco3)c2)cc1	none (no result: ANO1 block)
COc1cc(C(=O)Nc2cccc(NC(=O)c3ccccc3)c2)cc(OC)c1OC	none
O=C(COC(=O)c1ccc(NS(=O)(=O)c2cccs2)cc1)NCc1ccco1	none (no result: TAAR1 antag, TAAR1 ag)
C#CCSc1nnc(-c2ccc([N+](=O)[O-])cc2)o1	none
COCCCNC(=O)CCNS(=O)(=O)c1ccc(C)cc1	ANO1 block 25
CCOC(=O)c1c(NC(=O)CSc2nc3ccccc3s2)sc(C(C)=O)c1C	ANO1 block 25
O=C(CNC(=O)c1ccccc1)OC(C(=O)O)c1ccc(F)cc1 (configuration not stated)	none (no result: ANO1 activ, ANO1 block)

Screens from PubChem BioAssay.
